# Assays:
# Format in all cases: functional
# [1] = test system: Bacillus subtilis; test: Antibacterial activity against Bacillus subtilis MTCC 121 for 24 hrs by agar diffusion method
# Procedure, shortened: (§1)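 Agar well diffusion on Mueller Hinton agar plates swabbed with bacterial suspension of approx. 1.5 × 10⁸ cfu/mL. 8 mm wells were loaded with compound at 4.0 mg/mL in DMSO. Plates were incubated 37 °C for 24 h. Read-out was inhibition zone diameter in mm, including the 8 mm well, as mean of three replicates. Controls were DMSO (negative) and ciprofloxacin (positive).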
# [2] = test system: Staphylococcus aureus; test: Antibacterial activity against Staphylococcus aureus MTCC 96 for 24 hrs by macrodilution method; details: MTCC 96, 24 h
# Procedure, shortened: (§2)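 MIC by NCCLS macrodilution tube method. Tubes were inoculated with bacteria at 1.5 × 10⁸ cfu/mL and incubated at 37 °C for 24 h. Turbidity was scored visually. Ciprofloxacin served as control.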
# [3] = test system: Staphylococcus aureus; test: Antibacterial activity against Staphylococcus aureus MTCC 96 for 24 hrs by agar diffusion method; procedure, shortened: as §1
# [4] = test system: Aspergillus niger; test: Antifungal activity against Aspergillus niger MTCC 282 assessed as inhibition of mycelial growth for 7 days by poisoned food method
# Procedure, shortened: (§3)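 Poisoned food method. Compound at 4.0 mg/mL in DMSO was mixed into agar, poured and solidified at room temperature. Each plate was inoculated centrally with an 8 mm plug from an actively growing colony and incubated at 25 °C for 7 days. Colony diameter was converted to percent mycelial inhibition, in triplicate. Controls were DMSO (negative) and fluconazole (positive).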
# [5] = test system: Bacillus subtilis; test: Antibacterial activity against Bacillus subtilis MTCC 121 for 24 hrs by macrodilution method; details: MTCC 121, 24 h; procedure, shortened: as §2
# [6] = test system: Aspergillus flavus; test: Antifungal activity against Aspergillus flavus MTCC 871 assessed as inhibition of mycelial growth for 7 days by poisoned food method; procedure, shortened: as §3
Compound,diameter of the inhibition zone (DIZ) [1] [mm],MIC [2] [µg/mL],diameter of the inhibition zone (DIZ) [3] [mm],inhibition (INH) [4] [%],MIC [5] [µg/mL],inhibition (INH) [6] [%]
COc1ccc(-c2nn(-c3ccc(S(N)(=O)=O)cc3)cc2C(N)=S)cc1,15.6,128,16.6,55.5,128,57.7
Cc1ccc(-c2nn(-c3ccc(S(N)(=O)=O)cc3)cc2C(N)=S)cc1,16.3,32,21.6,44.4,128,51.1
NC(=S)c1cn(-c2ccc(S(N)(=O)=O)cc2)nc1-c1ccccc1,15,128,15.3,50,128,53.3
NS(=O)(=O)c1ccc(-n2cc(C(=O)O)c(-c3ccccc3)n2)cc1,16.6,128,15.3,50,128,55.5
NC(=S)c1cn(-c2ccc(S(N)(=O)=O)cc2)nc1-c1ccc(F)cc1,15.3,64,17.6,44.4,128,61.1
NS(=O)(=O)c1ccc(-n2cc(C(=O)O)c(-c3ccc(Cl)cc3)n2)cc1,21.6,64,18.6,45.5,32,44.4
OC(Cn1cncn1)(Cn1cncn1)c1ccc(F)cc1F [FLUCONAZOLE],,,,75.3,,74.6
NC(=S)c1cn(-c2ccc(S(N)(=O)=O)cc2)nc1-c1ccc(Br)cc1,18.3,32,21.6,44.4,64,51.1
O=C(O)c1cn(C2CC2)c2cc(N3CCNCC3)c(F)cc2c1=O [CIPROFLOXACIN],26.3,5,27.6,,5,
COc1ccc(-c2nn(-c3ccc(S(N)(=O)=O)cc3)cc2C(=O)O)cc1,17,128,15.6,44.4,64,44.4
NS(=O)(=O)c1ccc(-n2cc(C(=O)O)c(-c3ccc(F)cc3)n2)cc1,18.6,128,15,52.5,64,48.8
NC(=S)c1cn(-c2ccc(S(N)(=O)=O)cc2)nc1-c1ccc(Cl)cc1,14.6,64,18.3,50,> 128,52.5
NS(=O)(=O)c1ccc(-n2cc(C(=O)O)c(-c3ccc([N+](=O)[O-])cc3)n2)cc1,15,> 128,14.6,61.1,128,57.7
Cc1ccc(-c2nn(-c3ccc(S(N)(=O)=O)cc3)cc2C(=O)O)cc1,17.3,> 128,14.6,46.6,64,51.1
NS(=O)(=O)c1ccc(-n2cc(C(=O)O)c(-c3cccs3)n2)cc1,15.6,64,18.6,57.7,128,55.5
NC(=S)c1cn(-c2ccc(S(N)(=O)=O)cc2)nc1-c1cccs1,17.6,64,20.3,61.1,64,55.5
NS(=O)(=O)c1ccc(-n2cc(C(=O)O)c(-c3ccc(Br)cc3)n2)cc1,14.3,128,15.6,51.1,> 128,45.5

# Source: ChEMBL document CHEMBL1759833, “Synthesis and biological evaluation of some 4-functionalized-pyrazoles as antimicrobial agents” (2011)
